Reference: ChEMBL document CHEMBL1629434, “Cholesterol-based α-phenyl-N-tert-butyl nitrone derivatives as antioxidants against light-induced retinal degeneration” (Bioorg Med Chem Lett, 2010)
Activity calls are given as the source filed them. No cut-off for these calls is given here.

Columns and labels:
[1] = Solubility of the compound at 1 mM in PBS; assay type: physicochemical; settings: buffer, 1000 µM
[2] = species on record: Rattus norvegicus; test: Protection against light-induced photoreceptor degradation in albino rat retina exposed to bright fluorescent light assessed as reduction in ONL thickness on superior side at 1 mM, intravitreally after 24 hrs; assay type: functional, organism-based
Procedure, shortened: (§1)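 Albino rats got a 2 µL intravitreal injection 18 h before 24 h exposure to bright fluorescent light. Compounds insoluble in PBS 1× at 1 mM were given in DMSO 2%; PBS-soluble ones were given in PBS 1×. Untreated-unexposed and DMSO 2% groups served as controls.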

[3] = Solubility of the compound at 1 mM in 2% DMSO; assay type: physicochemical; settings: 1000 µM
[4] = species on record: Rattus norvegicus; test: Protection against light-induced photoreceptor degradation in albino rat retina exposed to 12 hrs dark and 12 hrs light assessed as reduction in ONL thickness at 1 mM, intravitreally after 24 hrs; assay type: functional, organism-based; procedure, shortened: as §1
[5] = species on record: Rattus norvegicus; test: Protection against light-induced photoreceptor degradation in albino rat retina exposed to 12 hrs dark and 12 hrs light assessed as reduction in ONL thickness on inferior side at 9 mM, intravitreally after 24 hrs; assay type: functional, organism-based; procedure, shortened: as §1
[6] = Half life in albino rat retina; assay type: ADME, tissue-based
[7] = species on record: Rattus norvegicus; test: Protection against light-induced photoreceptor degradation in albino rat retina exposed to 12 hrs dark and 12 hrs light assessed as reduction in ONL thickness on superior side at 9 mM, intravitreally after 24 hrs; assay type: functional, organism-based; procedure, shortened: as §1

| solubility [1] | Activity [2] | solubility [3] | Activity [4] | Activity [5] | half-life [6] [h] | Activity [7] | Structure (SMILES) |
| --- | --- | --- | --- | --- | --- | --- | --- |
| Insoluble | inactive | soluble |  |  |  |  | CC(C)CCC[C@@H](C)[C@H]1CC[C@H]2[C@@H]3CC=C4C[C@@H](OCCC(=O)NCC(C)(C)/[N+]([O-])=C/c5ccc(CNC(=O)[C@@H](O)[C@H](O)[C@H](O[C@@H]6O[C@H](CO)[C@H](O)[C@H](O)[C@H]6O)[C@@H](O)CO)cc5)CC[C@]4(C)[C@H]3CC[C@]12C |
| Insoluble | Active | soluble |  |  |  |  | CC(C)CCC[C@@H](C)[C@H]1CC[C@H]2[C@@H]3CC=C4C[C@@H](OCCC(=O)NCc5ccc(/C=[N+](\[O-])C(C)(C)CNC(=O)[C@@H](O)[C@H](O)[C@H](O[C@@H]6O[C@H](CO)[C@H](O)[C@H](O)[C@H]6O)[C@@H](O)CO)cc5)CC[C@]4(C)[C@H]3CC[C@]12C |
|  |  |  | inactive | Active | 2 | Active | CC(C)(C)/[N+]([O-])=C/c1ccccc1 |
